# In ChEMBL document CHEMBL1949609, “Synthesis and biological evaluation of novel sinomenine derivatives as anti-inflammatory agents” (Eur J Med Chem, 2012):
# Tested on: RAW264.7
# Experiment: Antiinflammatory activity in mouse RAW264.7 cells assessed as inhibition of LPS-induced nitric oxide production after 24 hrs by Griess method
# Format: functional, cell-based
# Conditions: RAW264.7, 24 h
# How it was run: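 Cells were treated with compound (0.5–100 µM; 0.1% DMSO final) and LPS 500 ng/mL together for 24 h. Nitrite in the medium was read with Griess reagent (10 min, room temperature, dark) at OD540. IC50 comes from three separate experiments, each in triplicate.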
row,SMILES,IC50 [µM]
1,COC1=C[C@@H]2[C@@H]3Cc4ccc(OC)c(OC(=O)CCCC(=O)Oc5c(OC)ccc6c5[C@@]57CCN(C)[C@@H](C6)[C@H]5C=C(OC)C(=O)C7)c4[C@]2(CCN3C)CC1=O,> 100
2,CCOc1c(OC)ccc2c1[C@@]13CCN(C)[C@@H](C2)[C@H]1C=C(OC)C(=O)C3,> 100
3,COC1=C[C@@H]2[C@@H]3Cc4ccc(OC)c(OC(=O)CCCCCCCC(=O)Oc5c(OC)ccc6c5[C@@]57CCN(C)[C@@H](C6)[C@H]5C=C(OC)C(=O)C7)c4[C@]2(CCN3C)CC1=O,29.5
4,CCCCCCCC(=O)Oc1c(OC)ccc2c1[C@@]13CCN(C)[C@@H](C2)[C@H]1C=C(OC)C(=O)C3,32.6
5,COC1=C[C@@H]2[C@@H]3Cc4ccc(OC)c(OCCCCCCCCOc5c(OC)ccc6c5[C@@]57CCN(C)[C@@H](C6)[C@H]5C=C(OC)C(=O)C7)c4[C@]2(CCN3C)CC1=O,3.8
6,CCCCOc1c(OC)ccc2c1[C@@]13CCN(C)[C@@H](C2)[C@H]1C=C(OC)C(=O)C3,59.6
7,COC1=C[C@@H]2[C@@H]3Cc4ccc(OC)c(OC(=O)CCCCC(=O)Oc5c(OC)ccc6c5[C@@]57CCN(C)[C@@H](C6)[C@H]5C=C(OC)C(=O)C7)c4[C@]2(CCN3C)CC1=O,> 100
8,CCCCCCCOc1c(OC)ccc2c1[C@@]13CCN(C)[C@@H](C2)[C@H]1C=C(OC)C(=O)C3,21.3
9,CCCOc1c(OC)ccc2c1[C@@]13CCN(C)[C@@H](C2)[C@H]1C=C(OC)C(=O)C3,> 100
10,COC1=C[C@@H]2[C@@H]3Cc4ccc(OC)c(OCCOCCOCCOc5c(OC)ccc6c5[C@@]57CCN(C)[C@@H](C6)[C@H]5C=C(OC)C(=O)C7)c4[C@]2(CCN3C)CC1=O,> 100
11,CCCCCCCCOc1c(OC)ccc2c1[C@@]13CCN(C)[C@@H](C2)[C@H]1C=C(OC)C(=O)C3,14.2
12,CCCCC(=O)Oc1c(OC)ccc2c1[C@@]13CCN(C)[C@@H](C2)[C@H]1C=C(OC)C(=O)C3,> 100
13,COC1=C[C@@H]2[C@@H]3Cc4ccc(OC)c(OC(=O)CCC(=O)Oc5c(OC)ccc6c5[C@@]57CCN(C)[C@@H](C6)[C@H]5C=C(OC)C(=O)C7)c4[C@]2(CCN3C)CC1=O,> 100
14,COC1=C[C@@H]2[C@@H]3Cc4ccc(OC)c(OCCCCOc5c(OC)ccc6c5[C@@]57CCN(C)[C@@H](C6)[C@H]5C=C(OC)C(=O)C7)c4[C@]2(CCN3C)CC1=O,24.6
15,COC1=C[C@@H]2[C@@H]3Cc4ccc(OC)c(OCCOc5c(OC)ccc6c5[C@@]57CCN(C)[C@@H](C6)[C@H]5C=C(OC)C(=O)C7)c4[C@]2(CCN3C)CC1=O,> 100

# Tested on: RAW264.7
# Experiment: Cytotoxicity against mouse RAW264.7 cells after 24 hrs by MTT assay
# Format: cell-based
# Conditions: RAW264.7, 24 h
# How it was run: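 Growth of non-LPS RAW264.7 cells was measured by MTT after 24 h with compound: MTT for 4 h, formazan dissolved in DMSO, OD570. Untreated cells were set as 100% viability. IC50 is the concentration giving 50% growth inhibition.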
row,SMILES,IC50 [µM]
1,COC1=C[C@@H]2[C@@H]3Cc4ccc(OC)c(OC(=O)CCCC(=O)Oc5c(OC)ccc6c5[C@@]57CCN(C)[C@@H](C6)[C@H]5C=C(OC)C(=O)C7)c4[C@]2(CCN3C)CC1=O,> 100
2,CCOc1c(OC)ccc2c1[C@@]13CCN(C)[C@@H](C2)[C@H]1C=C(OC)C(=O)C3,> 100
3,COC1=C[C@@H]2[C@@H]3Cc4ccc(OC)c(OC(=O)CCCCCCCC(=O)Oc5c(OC)ccc6c5[C@@]57CCN(C)[C@@H](C6)[C@H]5C=C(OC)C(=O)C7)c4[C@]2(CCN3C)CC1=O,50.8
4,CCCCCCCC(=O)Oc1c(OC)ccc2c1[C@@]13CCN(C)[C@@H](C2)[C@H]1C=C(OC)C(=O)C3,49.5
5,COC1=C[C@@H]2[C@@H]3Cc4ccc(OC)c(OCCCCCCCCOc5c(OC)ccc6c5[C@@]57CCN(C)[C@@H](C6)[C@H]5C=C(OC)C(=O)C7)c4[C@]2(CCN3C)CC1=O,5.4
6,CCCCOc1c(OC)ccc2c1[C@@]13CCN(C)[C@@H](C2)[C@H]1C=C(OC)C(=O)C3,68.1
7,COC1=C[C@@H]2[C@@H]3Cc4ccc(OC)c(OC(=O)CCCCC(=O)Oc5c(OC)ccc6c5[C@@]57CCN(C)[C@@H](C6)[C@H]5C=C(OC)C(=O)C7)c4[C@]2(CCN3C)CC1=O,> 100
8,CCCCCCCOc1c(OC)ccc2c1[C@@]13CCN(C)[C@@H](C2)[C@H]1C=C(OC)C(=O)C3,33.8
9,CCCOc1c(OC)ccc2c1[C@@]13CCN(C)[C@@H](C2)[C@H]1C=C(OC)C(=O)C3,> 100
10,COC1=C[C@@H]2[C@@H]3Cc4ccc(OC)c(OCCOCCOCCOc5c(OC)ccc6c5[C@@]57CCN(C)[C@@H](C6)[C@H]5C=C(OC)C(=O)C7)c4[C@]2(CCN3C)CC1=O,> 100
11,CCCCCCCCOc1c(OC)ccc2c1[C@@]13CCN(C)[C@@H](C2)[C@H]1C=C(OC)C(=O)C3,17.6
12,CCCCC(=O)Oc1c(OC)ccc2c1[C@@]13CCN(C)[C@@H](C2)[C@H]1C=C(OC)C(=O)C3,> 100
13,COC1=C[C@@H]2[C@@H]3Cc4ccc(OC)c(OC(=O)CCC(=O)Oc5c(OC)ccc6c5[C@@]57CCN(C)[C@@H](C6)[C@H]5C=C(OC)C(=O)C7)c4[C@]2(CCN3C)CC1=O,> 100
14,COC1=C[C@@H]2[C@@H]3Cc4ccc(OC)c(OCCCCOc5c(OC)ccc6c5[C@@]57CCN(C)[C@@H](C6)[C@H]5C=C(OC)C(=O)C7)c4[C@]2(CCN3C)CC1=O,36.7
15,COC1=C[C@@H]2[C@@H]3Cc4ccc(OC)c(OCCOc5c(OC)ccc6c5[C@@]57CCN(C)[C@@H](C6)[C@H]5C=C(OC)C(=O)C7)c4[C@]2(CCN3C)CC1=O,> 100

# Tested on: RAW264.7
# Experiment: Antiinflammatory activity in mouse RAW264.7 cells assessed as inhibition of LPS-induced TNFalpha production at 10 uM after 6 hrs by ELISA (reference value: 2646.1 +/- 499.8 pg/ml)
# Format: functional
# Conditions: not given
# How it was run: (§1)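 RAW264.7 cells (DMEM, 5% FBS, 37 °C, 5% CO2) were exposed to compound at 10 µM plus LPS 500 ng/mL at the same time, with 0.1% DMSO final. Supernatant TNF-α and IL-6 were measured by ELISA at 6, 12 and 24 h.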
row,SMILES,Activity [pg/mL]
1,COC1=C[C@@H]2[C@@H]3Cc4ccc(OC)c(OC(=O)CCCCCCCC(=O)Oc5c(OC)ccc6c5[C@@]57CCN(C)[C@@H](C6)[C@H]5C=C(OC)C(=O)C7)c4[C@]2(CCN3C)CC1=O,2107.1
2,CCCCCCCC(=O)Oc1c(OC)ccc2c1[C@@]13CCN(C)[C@@H](C2)[C@H]1C=C(OC)C(=O)C3,2298.9
3,CCCCCCCOc1c(OC)ccc2c1[C@@]13CCN(C)[C@@H](C2)[C@H]1C=C(OC)C(=O)C3,2248.7
4,COC1=C[C@@H]2[C@@H]3Cc4ccc(OC)c(OCCCCOc5c(OC)ccc6c5[C@@]57CCN(C)[C@@H](C6)[C@H]5C=C(OC)C(=O)C7)c4[C@]2(CCN3C)CC1=O,2018

# Tested on: RAW264.7
# Experiment: Antiinflammatory activity in mouse RAW264.7 cells assessed as inhibition of LPS-induced TNFalpha production at 10 uM after 12 hrs by ELISA (reference value: 4126.8 +/- 282 pg/ml)
# Format: functional
# Conditions: not given
# How it was run: as §1
row,SMILES,Activity [pg/mL]
1,COC1=C[C@@H]2[C@@H]3Cc4ccc(OC)c(OC(=O)CCCCCCCC(=O)Oc5c(OC)ccc6c5[C@@]57CCN(C)[C@@H](C6)[C@H]5C=C(OC)C(=O)C7)c4[C@]2(CCN3C)CC1=O,3614.3
2,CCCCCCCC(=O)Oc1c(OC)ccc2c1[C@@]13CCN(C)[C@@H](C2)[C@H]1C=C(OC)C(=O)C3,3357.8
3,CCCCCCCOc1c(OC)ccc2c1[C@@]13CCN(C)[C@@H](C2)[C@H]1C=C(OC)C(=O)C3,4127.2
4,COC1=C[C@@H]2[C@@H]3Cc4ccc(OC)c(OCCCCOc5c(OC)ccc6c5[C@@]57CCN(C)[C@@H](C6)[C@H]5C=C(OC)C(=O)C7)c4[C@]2(CCN3C)CC1=O,3732.8

# Tested on: RAW264.7
# Experiment: Antiinflammatory activity in mouse RAW264.7 cells assessed as inhibition of LPS-induced TNFalpha production at 10 uM after 24 hrs by ELISA (reference value: 10124 +/- 1137.2 pg/ml)
# Format: functional
# Conditions: not given
# How it was run: as §1
row,SMILES,Activity [pg/mL]
1,COC1=C[C@@H]2[C@@H]3Cc4ccc(OC)c(OC(=O)CCCCCCCC(=O)Oc5c(OC)ccc6c5[C@@]57CCN(C)[C@@H](C6)[C@H]5C=C(OC)C(=O)C7)c4[C@]2(CCN3C)CC1=O,9003.6
2,CCCCCCCC(=O)Oc1c(OC)ccc2c1[C@@]13CCN(C)[C@@H](C2)[C@H]1C=C(OC)C(=O)C3,7676.3
3,CCCCCCCOc1c(OC)ccc2c1[C@@]13CCN(C)[C@@H](C2)[C@H]1C=C(OC)C(=O)C3,9134.7
4,COC1=C[C@@H]2[C@@H]3Cc4ccc(OC)c(OCCCCOc5c(OC)ccc6c5[C@@]57CCN(C)[C@@H](C6)[C@H]5C=C(OC)C(=O)C7)c4[C@]2(CCN3C)CC1=O,8744.4

# Tested on: RAW264.7
# Experiment: Antiinflammatory activity in mouse RAW264.7 cells assessed as inhibition of LPS-induced IL-6 production at 10 uM after 6 hrs by ELISA (reference value: 1046.1 +/- 111.2 pg/ml)
# Format: functional
# Conditions: not given
# How it was run: as §1
row,SMILES,Activity [pg/mL]
1,COC1=C[C@@H]2[C@@H]3Cc4ccc(OC)c(OC(=O)CCCCCCCC(=O)Oc5c(OC)ccc6c5[C@@]57CCN(C)[C@@H](C6)[C@H]5C=C(OC)C(=O)C7)c4[C@]2(CCN3C)CC1=O,825.5
2,CCCCCCCC(=O)Oc1c(OC)ccc2c1[C@@]13CCN(C)[C@@H](C2)[C@H]1C=C(OC)C(=O)C3,229.9
3,CCCCCCCOc1c(OC)ccc2c1[C@@]13CCN(C)[C@@H](C2)[C@H]1C=C(OC)C(=O)C3,207.5
4,COC1=C[C@@H]2[C@@H]3Cc4ccc(OC)c(OCCCCOc5c(OC)ccc6c5[C@@]57CCN(C)[C@@H](C6)[C@H]5C=C(OC)C(=O)C7)c4[C@]2(CCN3C)CC1=O,853.3

# Tested on: RAW264.7
# Experiment: Antiinflammatory activity in mouse RAW264.7 cells assessed as inhibition of LPS-induced IL-6 production at 10 uM after 12 hrs by ELISA (reference value: 2145.1 +/- 368.7 pg/ml)
# Format: functional
# Conditions: not given
# How it was run: as §1
row,SMILES,Activity [pg/mL]
1,COC1=C[C@@H]2[C@@H]3Cc4ccc(OC)c(OC(=O)CCCCCCCC(=O)Oc5c(OC)ccc6c5[C@@]57CCN(C)[C@@H](C6)[C@H]5C=C(OC)C(=O)C7)c4[C@]2(CCN3C)CC1=O,1577.1
2,CCCCCCCC(=O)Oc1c(OC)ccc2c1[C@@]13CCN(C)[C@@H](C2)[C@H]1C=C(OC)C(=O)C3,733.3
3,CCCCCCCOc1c(OC)ccc2c1[C@@]13CCN(C)[C@@H](C2)[C@H]1C=C(OC)C(=O)C3,513.9
4,COC1=C[C@@H]2[C@@H]3Cc4ccc(OC)c(OCCCCOc5c(OC)ccc6c5[C@@]57CCN(C)[C@@H](C6)[C@H]5C=C(OC)C(=O)C7)c4[C@]2(CCN3C)CC1=O,1321.9

# Tested on: RAW264.7
# Experiment: Antiinflammatory activity in mouse RAW264.7 cells assessed as inhibition of LPS-induced IL-6 production at 10 uM after 24 hrs by ELISA (reference value: 13412 +/- 1167.6 pg/ml)
# Format: functional
# Conditions: not given
# How it was run: as §1
row,SMILES,Activity [pg/mL]
1,COC1=C[C@@H]2[C@@H]3Cc4ccc(OC)c(OC(=O)CCCCCCCC(=O)Oc5c(OC)ccc6c5[C@@]57CCN(C)[C@@H](C6)[C@H]5C=C(OC)C(=O)C7)c4[C@]2(CCN3C)CC1=O,12863.3
2,CCCCCCCC(=O)Oc1c(OC)ccc2c1[C@@]13CCN(C)[C@@H](C2)[C@H]1C=C(OC)C(=O)C3,7143.8
3,CCCCCCCOc1c(OC)ccc2c1[C@@]13CCN(C)[C@@H](C2)[C@H]1C=C(OC)C(=O)C3,4370.2
4,COC1=C[C@@H]2[C@@H]3Cc4ccc(OC)c(OCCCCOc5c(OC)ccc6c5[C@@]57CCN(C)[C@@H](C6)[C@H]5C=C(OC)C(=O)C7)c4[C@]2(CCN3C)CC1=O,10038.7
